Screening results (PubChem)
NR2E3 ag-1: activates human photoreceptor nuclear receptor NR2E3; GST-NR2E3/biotin-RetCOR TR-FRET, 1536-well; inhibition of corepressor binding, % at 4.78 µM; actives 0.12% (n = 320,000); Q9Y5X4;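 active = percent inhibition above the cutoff of mean plus 3 SD of all tested compounds, set per screening campaign, cut at about 20% in these data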;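 note: 0% = DMSO wells and 100% = biotin wells as full block of FRET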
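Format: 1536-well format; test system: GST-NR2E3 and biotin-RetCOR proteins; read-out basis: percent inhibition of TR-FRET ratio; timing: 5 h incubation at 4 °C; detection: time-resolved FRET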
NR2E3 ag-2: agonists of human NR2E3 nuclear receptor; Q9Y5X4; CHO-S Gal4-NCOR/VP16-NR2E3 two-hybrid, luciferase; inhibition of corepressor binding, % at 3.98 µM; actives 0.35% (n = 360,000); AID 602229;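 active = inhibition above the mean of all tested compounds plus 3 SD, cut at about 70% in these data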;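 note: 0% = DMSO with NR2E3 transfected cells and 100% = cells lacking NR2E3 construct; higher means lower luciferase signal from less NR2E3 corepressor binding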
PG9 Ab binder: binds the HIV-1 gp120 antibody PG9; TR-FRET gp120-PG9 antibody binding; inhibition, % at 6.7 µM; actives 0.43% (n = 360,000); in the data active = inhibition above about 8.5%
NR1D1 modulator: modulators of human Rev-erb alpha DNA binding; P20393; Rev-erbα–FITC-DNA binding, fluorescence polarization, 90 min; activity, % at 10 µM; actives 0.79% (n = 370,000); AID 1259318;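 active = activity above about 14%, limit read from the data; passing the limit was not always enough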;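 note: 0% = DMSO wells with 35 nM protein and 100% = DMSO wells with 750 nM protein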
Target sequence (P20393 whole entry, looked up): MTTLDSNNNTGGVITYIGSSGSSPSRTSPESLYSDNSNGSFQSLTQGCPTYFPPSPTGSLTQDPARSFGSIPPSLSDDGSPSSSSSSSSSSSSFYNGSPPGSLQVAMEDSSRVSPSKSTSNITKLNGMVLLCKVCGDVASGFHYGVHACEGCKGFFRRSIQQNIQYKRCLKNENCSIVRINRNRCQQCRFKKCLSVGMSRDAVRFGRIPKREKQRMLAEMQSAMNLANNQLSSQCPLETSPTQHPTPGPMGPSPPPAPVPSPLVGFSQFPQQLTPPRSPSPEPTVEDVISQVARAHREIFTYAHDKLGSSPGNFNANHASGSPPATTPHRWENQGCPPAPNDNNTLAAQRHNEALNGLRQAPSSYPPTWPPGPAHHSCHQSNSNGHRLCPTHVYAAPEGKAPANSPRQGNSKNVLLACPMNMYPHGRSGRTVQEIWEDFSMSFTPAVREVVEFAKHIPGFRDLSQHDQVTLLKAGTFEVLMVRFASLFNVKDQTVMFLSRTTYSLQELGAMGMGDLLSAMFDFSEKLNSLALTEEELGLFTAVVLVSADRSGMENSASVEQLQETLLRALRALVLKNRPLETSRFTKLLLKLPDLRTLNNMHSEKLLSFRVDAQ
NR2E3 ag confirm-1: confirmation of human NR2E3 nuclear receptor agonists. cell-free NR2E3 corepressor release, TR-FRET, 5 h. AID 2379. actives 39% (n = 360). activation (reported as inhibition), % at 3.98 µM. shares compounds with NR2E3 ag-1; in the data active = activation above about 20%
PPARg-NCOR2 ctr: releases PPARgamma from NCOR2 in NR2E3 counter-screen; TR-FRET PPARg-NCOR2 coregulator interaction, biochemical; AID 504787; actives 45% (n = 360); inhibition, % at 3.98 µM; shares compounds with NR2E3 ag-1; in the data active = inhibition above about 20%;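 note: 0% = DMSO vehicle and 100% = wells without protein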
NR2E3 ag confirm-2: confirmation of human NR2E3 agonists; shares compounds with NR2E3 ag-2; CHO-S mammalian two-hybrid NR2E3-NCOR, luciferase luminescence; inhibition, % at 3.98 µM; actives 51% (n = 2,300); AID 624378;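 active = average inhibition above a cutoff equal to the mean inhibition of all tested compounds plus one SD, cut at about 70% in these data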;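 note: 0% = DMSO in NR2E3 cells and 100% = DMSO in cells lacking NR2E3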
GAL4-VP16 luc: counter-screen for NR2E3 agonists: GAL4-VP16 reporter inhibitors; inhibition, % at 3.98 µM; shares compounds with NR2E3 ag-2; actives 29% (n = 2,300); CHO-S GAL4-VP16 luciferase reporter, luminescence;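 active = mean inhibition above a cutoff equal to the average over all tested compounds plus one standard deviation, cut at about 70% in these data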;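 note: luciferase from a UAS reporter driven by GAL4-VP16 transactivation; 0% = DMSO with VP16-transfected cells and 100% = DMSO with cells lacking VP16; higher means less reporter light so more repression of VP16 activity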
PG9 binder conf: confirmation of small molecules binding HIV-1 gp120 antibody PG9 | shares compounds with PG9 Ab binder | TR-FRET PG9 antibody binding, biochemical | inhibition, % at 6.7 µM | actives 90% (n = 1,500) | AID 651571; in the data active = inhibition above about 9%
PGV04 counter: PGV04 control antibody binding, counter-screen; shares compounds with PG9 Ab binder; TR-FRET PGV04 antibody-gp120 binding, biochemical; inhibition, % at 6.7 µM; actives 95% (n = 1,500); AID 651604; in the data active = inhibition above about 9.5%
NR1D1 mod conf: Rev-erb alpha (human) modulation, hit confirmation. shares compounds with NR1D1 modulator. Rev-erb alpha FITC-DNA binding, fluorescence polarization, 90 min. activation, % at 25 µM. actives 61% (n = 3,000). AID 1259319;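 active = activation at or above a set limit, or at least 3 SD above the negative control mean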;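 note: 0% = 35 nM protein with DMSO and 100% = 750 nM protein high control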
Active calls of the source: *; . = not tested or not shown. Rows were chosen to be rich in hits. Some 1.4% of all compounds tested hit in one or more screens of this group.

SMILES | NR2E3 ag-1 | NR2E3 ag-2 | PG9 Ab binder | NR1D1 modulator | NR2E3 ag confirm-2 | GAL4-VP16 luc | others
O=C(Cn1ccccc1=S)c1ccc(Cl)c(Cl)c1 | 0 | -21 | 0 | -3 | . | .
Cc1ccc2nc(C)c(CN3CCN(c4ccc([N+](=O)[O-])cc4Cl)CC3)n2c1 | 1 | 104* | -1 | 10 | 95* | 84*
CCOC(=O)[C@]12CCCC3=C1N(CCC3)C(=O)[C@@H](CC(=O)NCc1ccc(OC)c(OC)c1)C2 | . | . | . | 1 | . | .
O=S(=O)(Nc1ccc(Cl)cc1NS(=O)(=O)c1ccccc1)c1ccccc1 | . | 82* | 0 | -7 | 95* | 65
Cc1ccc(CNC(=O)O[C@H]2CC[C@@]34CCCN3C(=O)CCC[C@H]4C2)cc1 | . | . | . | 6 | . | .
Cc1ccc(C(=O)N/N=C/c2ccc([N+](=O)[O-])s2)cc1 | -4 | 69 | -3 | -4 | -3 | 68
CN(C)C(=S)N=c1ssc(=S)n1Cc1ccccc1 | . | 90* | 0 | 4 | -24 | -56
CC1(C(=O)NS(=O)(=O)c2ccc3ccccc3c2)CCN1C(=O)Cc1ccc(-c2ccccc2)cc1 (stereo unspecified) | . | 48 | -2 | -3 | 11 | 6
CSc1ccc(-c2cnc(N3CCC(C(N)=O)CC3)s2)cc1 | . | . | . | 0 | . | .
Cn1cc(-c2coc3c(C(=O)NCc4cccnc4)cccc23)cn1 | . | -26 | -2 | -2 | . | .
COc1ccc(CNC(=O)c2sc(=O)n(Cc3ccc(-c4ccccc4)cc3)c2C)cc1OC | . | 60 | -1 | -8 | 72* | 61
COc1ccc(OC)c(NC(=O)O[C@@H]2CC[C@@]34CCCN3C(=O)CCC[C@H]4C2)c1 | . | . | . | -2 | . | .
CCCCCCCCCn1c2c(c(=N)c3c1CCC3)CCCC2 | . | 95* | . | . | 98* | 96*
O=C(NCc1ccncc1)c1ccc(-c2ccc(F)c(F)c2)c2ccoc12 | . | 84* | -2 | 5 | 96* | 82*
CN(C)C1C(=O)C(C(=O)NCN2CCCC2)=C(O)C2(O)C(=O)C3=C(O)c4c(O)cccc4C(C)(O)C3CC12 (stereo unspecified) | . | . | . | -8 | . | .
CCOC(=O)[C@]12CCCCC/C=C\1N(CCc1ccc(Cl)cc1)C(=O)[C@H]2CC(=O)N1CCC(c2ccccc2)CC1 | . | . | . | 3 | . | .
CC(C)(CO)C(O)C(=O)NCCC(=O)NCCSSCCNC(=O)CCNC(=O)C(O)C(C)(C)CO (stereo unspecified) | . | . | . | -2 | . | .
O=NN(CCc1ccncc1)c1ccc(OCc2ccccc2)cc1 | 0 | 86* | 0 | -2 | 95* | 85*
CCN(CC)S(=O)(=O)c1ccc2oc(C(=O)Nc3ccc(OC)cc3OC)c(C)c2c1 | -5 | -33 | -1 | -4 | . | .
CC1OC(CC(=O)O)CC2=C1C(=O)c1c(O)cccc1C2=O (stereo unspecified) | . | 101* | 13* | -2 | 101* | 99*
CNc1sc(C(=O)c2cccs2)c(N)c1-c1nc2ccccc2s1 | 7 | 51 | 0 | 4 | -16 | -40
CCCC(CC)Sc1nc2c([nH]1)c(=S)n(C)c(=O)n2C (stereo unspecified) | . | 78* | -1 | -4 | 22 | -11
C[C@H]1[C@@H](N(C)C)CC[C@@]23CCCN2C(=O)CCC[C@@H]13 | . | . | . | -3 | . | .
C[C@@H]1CC[C@H]2[C@@H](C)C(O)O[C@@H]3OC4(C)CC[C@@H]1[C@]32OO4 (stereo partly specified) | . | . | . | -3 | . | .
Clc1ccc2nc(-c3ccccn3)c(Nc3ccc4c(c3)OCO4)n2c1 | 2 | 52 | 0 | 9 | -66 | -87
SMILES | NR2E3 ag-1 | NR2E3 ag-2 | PG9 Ab binder | NR1D1 modulator | NR2E3 ag confirm-2 | GAL4-VP16 luc | others
COc1ccc(NC(=S)Nc2ccc3nc(C)c(C)nc3c2)cc1 | 0 | 1 | 1 | -2 | . | .
Cc1sc2nc(SCC(=O)NCc3ccco3)n(Cc3ccccc3)c(=O)c2c1C | 38* | -36 | 20* | 37* | . | . | NR2E3 ag confirm-1=7;PPARg-NCOR2 ctr=9;PG9 binder conf=14*;PGV04 counter=20*;NR1D1 mod conf=31*
COC(=O)c1ccc(-n2nnnc2SCC(=O)Nc2cc(OC)ccc2OC)cc1 | 0 | 19 | -2 | 2 | . | .
CCC(C)[C@H]1CNC(=S)N1CCc1cc(C(F)(F)F)cc(C(F)(F)F)c1 (stereo partly specified) | 2 | 48 | 0 | 5 | -4 | 17
CCN(c1ccc(F)cc1)S(=O)(=O)c1ccc2[nH]cc(C(=O)NCCCN3CCOCC3)c(=O)c2c1 | 0 | -13 | 1 | 1 | . | .
CC1Cc2ccccc2N1C(=S)NC(=O)c1ccc(Cl)cc1Cl (stereo unspecified) | 2 | 78* | -2 | 7 | 28 | 26
CCOc1ccc(C(=O)Nc2cnn(Cc3ccc(Cl)c(Cl)c3)c2)cc1 | -3 | 66 | 1 | 6 | 70 | 19
CC(=O)c1cccc(NS(=O)(=O)c2ccc(-c3cnc(C4CC4)o3)cc2)c1 | 1 | 101* | -1 | 0 | 95* | 82*
Cc1nonc1NC(=O)CSc1nc(C2CCCCC2)nc2ccccc12 | -2 | 8 | 0 | 0 | . | .
O=C(Cc1ccc(S(=O)(=O)N2CCOCC2)s1)N1CCN(c2cccc(C(F)(F)F)c2)CC1 | -1 | 72* | . | . | 81* | 61
CCCCOC(=O)c1[nH]c2c(c1C)C(=O)CC(c1cc(OC)c(OC)c(OC)c1)C2 (stereo unspecified) | 1 | 89* | 0 | 1 | 84* | 61
Cc1cc(=O)n(-c2ccc(O)cc2)[nH]1 | 14 | 56 | -3 | -7 | -8 | 4
Cc1cccc(Cn2cc(CN3CC(N(C)CCOC(=O)c4cc(C)cc(C)c4)CS3(=O)=O)nn2)c1 (stereo unspecified) | . | . | . | 0 | . | .
